Experimental data taken from PMC6267549 (Clinical Pharmacokinetics, 2018).
“Also recorded” adds a separate entry of the source. Read-outs that look alike come from different tables or passages of the source.

Columns and labels:
[1] = Semaglutide and SNAC urine bioanalysis / renal clearance; assay type: in vivo, human; conditions: for CLR: based on 0–36 h after the tenth dosing, geometric mean (CV)
In short: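 Urine collected pre-dose day 1 and fractionated over set intervals on days 10–11 after the tenth dose, then stored at -20 °C. 1% Triton X-100 added, 1 part per 9 parts urine. Semaglutide and SNAC quantified by the plasma LC-MS/MS methods with ranges corrected by 1.111. Renal clearance derived over 0–36 h after the tenth dose.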

[2] = Effect of haemodialysis on semaglutide and SNAC exposure in subjects with ESRD; assay type: in vivo, human
In short: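 ESRD subjects on haemodialysis three times weekly, started right after dosing (blood flow 500-600 mL/min, ultrafiltration 0-23 mL/min, low- or high-flux membranes). Semaglutide: observed AUC 144–148 h during day-16 dialysis divided by predicted AUC, with λz taken from inter-dialysis plasma levels at 76, 96, 120 and 144 h. SNAC: AUC4 on dialysis day 9 vs non-dialysis day 10, compared by log-scale linear model (dialysis, subject fixed).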

[3] = SNAC plasma pharmacokinetics after ten once-daily doses of oral semaglutide; assay type: in vivo, human; conditions: for tmax,Day10: median (minimum, maximum)
In short: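 Oral tablets (300 mg SNAC) given once daily, 5 mg semaglutide days 1–5 then 10 mg days 6–10, with 120 mL water after >6 h fast and no intake for 30 min after. K3EDTA plasma sampled, including extra points within 24 h after last dose, stored at -20 °C. SNAC measured by LC-MS/MS after in-line solid-phase preparation against an analogue IS (5.00-2000 ng/mL, fivefold dilution above). AUC24 by linear trapezoid; Cmax and tmax observed.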

[4] = subcutaneous administration; rats; cited from earlier work
[5] = subcutaneous administration; monkeys; cited from earlier work
[6] = subcutaneous administration; humans; cited from earlier work
[7] = assay type: in vivo, human; conditions: once-daily oral semaglutide, not characterised in the trial
In short: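 Ten once-daily oral doses given, 5 mg for 5 days then 10 mg for 5 days, fasted. Plasma sampled pre-dose and to 504 h after the last dose, K3EDTA, stored at -20 °C. Semaglutide measured by LC-MS/MS after protein precipitation (0.729-60.8 nmol/L, 1/concentration² weighting). t½ = ln(2)/λz, with λz from log-linear regression on the terminal phase.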

[8] = mild renal impairment vs normal renal function
[9] = moderate renal impairment vs normal renal function
[10] = severe renal impairment vs normal renal function

In the case of `O=C([O-])CCCCCCCNC(=O)c1ccccc1O.[Na+]` [SNAC, sodium N-(8-[2-hydroxybenzoyl]amino) caprylate], the CLR ([1]; ESRD (n = 11)) is reported as 0.01 (508.51) L/h, the CLR ([1]; mild renal impairment (n = 12)) is reported as 0.08 (87.88) L/h and the CLR ([1]; moderate renal impairment (n = 12)) is reported as 0.09 (92.63) L/h. For the same compound, the CLR ([1]; normal renal function (n = 24)) was 0.06 (104.33) L/h, the CLR ([1]; severe renal impairment (n = 12)) was 0.04 (98.22) L/h and the “estimated ratio of AUC4 on day 9 during haemodialysis to AUC4 on day 10” value ([2]; haemodialysis vs no haemodialysis) was 0.95. The “AUC24,Day10” value ([3]; ESRD (n = 11), after tenth dose, geometric mean (CV)) was 1471.4 (27.0) nmol·h/L, the “tmax,Day10” value ([3]; ESRD (n = 11), after tenth dose) was 0.83 (0.17, 5.00) h and the “estimated ratio Cmax,Day10” value ([3]; ESRD vs normal renal function) was 0.79. The “estimated ratio of the AUC24,Day10” value ([3]; ESRD vs normal renal function) was 1.32, the “AUC24,Day10” value ([3]; mild renal impairment (n = 12), after tenth dose, geometric mean (CV)) was 1311.6 (31.5) nmol·h/L and the “tmax,Day10” value ([3]; mild renal impairment (n = 12), after tenth dose) was 0.58 (0.33, 2.50) h. The “estimated ratio Cmax,Day10” value [3, 8] was 0.94, the “estimated ratio of the AUC24,Day10” value [3, 8] was 1.19 and the “AUC24,Day10” value ([3]; moderate renal impairment (n = 12), after tenth dose, geometric mean (CV)) was 1335.9 (34.6) nmol·h/L. For the same compound, the “tmax,Day10” value ([3]; moderate renal impairment (n = 12), after tenth dose) was 0.67 (0.33, 6.00) h, the “estimated ratio Cmax,Day10” value [3, 9] was 0.70 and the “estimated ratio of the AUC24,Day10” value [3, 9] was 1.30. For the same compound, the “AUC24,Day10” value ([3]; normal renal function (n = 24), after tenth dose, geometric mean (CV)) was 1028.8 (29.2) nmol·h/L, the “tmax,Day10” value ([3]; normal renal function (n = 24), after tenth dose) was 0.75 (0.33, 3.00) h and the Cmax ([3]; read-out: Cmax,Day10, ESRD (n = 11), after tenth dose, geometric mean (CV)) was 936 nM. The “AUC24,Day10” value ([3]; severe renal impairment (n = 12), after tenth dose, geometric mean (CV)) was 1522.8 (31.8) nmol·h/L, the “tmax,Day10” value ([3]; severe renal impairment (n = 12), after tenth dose) was 0.67 (0.17, 1.00) h and the “estimated ratio Cmax,Day10” value [3, 10] was 1.06. The “estimated ratio of the AUC24,Day10” value [3, 10] was 1.49.
In the case of `CC[C@H](C)[C@H](NC(=O)[C@H](Cc1ccccc1)NC(=O)[C@H](CCC(=O)O)NC(=O)[C@H](CCCCNC(=O)COCCOCCNC(=O)COCCOCCNC(=O)CC[C@H](NC(=O)CCCCCCCCCCCCCCCCC(=O)O)C(=O)O)NC(=O)[C@H](C)NC(=O)[C@H](C)NC(=O)[C@H](CCC(N)=O)NC(=O)CNC(=O)[C@H](CCC(=O)O)NC(=O)[C@H](CC(C)C)NC(=O)[C@H](Cc1ccc(O)cc1)NC(=O)[C@H](CO)NC(=O)[C@H](CO)NC(=O)[C@@H](NC(=O)[C@H](CC(=O)O)NC(=O)[C@H](CO)NC(=O)[C@@H](NC(=O)[C@H](Cc1ccccc1)NC(=O)[C@@H](NC(=O)CNC(=O)[C@H](CCC(=O)O)NC(=O)C(C)(C)NC(=O)[C@@H](N)Cc1cnc[nH]1)[C@@H](C)O)[C@@H](C)O)C(C)C)C(=O)N[C@@H](C)C(=O)N[C@@H](Cc1c[nH]c2ccccc12)C(=O)N[C@@H](CC(C)C)C(=O)N[C@H](C(=O)N[C@@H](CCCNC(=N)N)C(=O)NCC(=O)N[C@@H](CCCNC(=N)N)C(=O)NCC(=O)O)C(C)C` [semaglutide], the “intact semaglutide in urine, of the administered dose” value [4] is given as “less than 1%”, the detection in urine ([1]; urine samples days 10–11, except one subject in the ESRD group) is given as “not detected in urine; also recorded: not generally detected” and the “intact semaglutide in urine” value [5] is given as “not detected”. The “intact semaglutide in urine, of the administered dose” value [6] was 3.1%, the “AUC144–148 h,dial/AUC144–148 h,pred (estimated ratio)” value ([2]; observed during haemodialysis (day 16) over predicted) was 0.97 and the “time to reach steady state (predicted)” value [7] was 4–5 weeks.
